IC50 data for twelve molecules are collected here from ChEMBL document CHEMBL1125777, “Nonpeptidic angiotensin II antagonists: synthesis and in vitro activity of a series of novel naphthalene and tetrahydronaphthalene derivatives” (J Med Chem, 1991).

In experiment [1] the target is T1, Type-1 angiotensin II receptor B (Rattus norvegicus, UniProt P29089).
T1 sequence (P29089 whole entry): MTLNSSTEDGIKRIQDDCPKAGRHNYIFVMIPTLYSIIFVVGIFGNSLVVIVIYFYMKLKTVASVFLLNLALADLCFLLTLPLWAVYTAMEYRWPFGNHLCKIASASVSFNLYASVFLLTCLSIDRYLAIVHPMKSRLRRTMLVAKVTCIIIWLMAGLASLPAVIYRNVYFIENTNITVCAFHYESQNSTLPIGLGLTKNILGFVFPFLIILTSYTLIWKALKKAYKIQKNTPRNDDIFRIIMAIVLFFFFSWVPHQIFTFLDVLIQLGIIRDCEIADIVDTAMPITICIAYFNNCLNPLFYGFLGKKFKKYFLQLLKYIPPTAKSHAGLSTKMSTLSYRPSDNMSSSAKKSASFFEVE
Briefly: Binding affinity against angiotensin II receptor in rat smooth muscle cell preparations. Summed up: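 Membranes from cultured rat aortic smooth muscle cells (passages 5-20, DMEM with 15% FCS). Bound/free separated by filtration, filter radioactivity counted. Nonspecific binding defined with 1 μM unlabeled AII. IC50 from four-parameter logistic fit. Duplicate tests.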

The species named for experiment [2] is Oryctolagus cuniculus. Description: Inhibition of all induced contractions of rabbit aortic rings. It counts as functional. The conditions noted are these: Aorta. Summed up: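 Thoracic aorta rings (2-3 mm) from male Chinchilla rabbits (2-2.5 kg), 2 g resting tension, modified Krebs-Henseleit, 37 °C, 95% O2/5% CO2, equilibrated ≥1 h. Isometric contraction to 10 nM angiotensin II every 20 min. After two control responses, graded compound concentrations (3-4 per ring) applied 5 min before each challenge. DMSO vehicle controls.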

Experiment [3] has as its target T1, Type-1 angiotensin II receptor B. Briefly: Binding affinity against Angiotensin II receptor in rat smooth muscle cell preparations. In outline: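 Membranes from cultured rat aortic smooth muscle cells (passages 5-20, DMEM with 15% FCS). 20-60 μg protein incubated 60 min at 25 or 30 °C with radiotracer (150 pM) and varying unlabeled competitor concentrations. Bound/free separated by filtration, filter radioactivity counted. Nonspecific binding defined with 1 μM unlabeled AII. IC50 from four-parameter logistic fit. Duplicate tests.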

Turning to `CCCCc1nc(CO)c(Cl)n1Cc1ccc2c(c1)CCC(C(=O)O)C2` (stereo not given), the results for the IC50 in experiment [1] and in experiment [2] were 1100 nM and 300 nM, respectively.

For `CCCCc1nc(CO)c(Cl)n1Cc1ccc2c(c1)CCC(C)(C(=O)O)C2` (stereo not given), the IC50 (usually the concentration that gives 50% inhibition) in experiment [1] stood at 2800 nM; in experiment [2], 2700 nM.

Regarding `CCCCc1nc(CO)c(Cl)n1Cc1ccc2c(c1)CCC(c1nnn[nH]1)C2` (stereo not given), 560 nM corresponded to half-maximal inhibition in experiment [2] (IC50). In other words, the sub-micromolar range.

In experiment [3], `CCCCc1nc(Cl)c(CO)n1Cc1ccc2ccc(-c3nn[nH]n3)cc2c1` came in with an IC50 of 20000 nM.

On to `CCCCc1nc(Cl)c(CO)n1Cc1ccc2c(c1)CCC(C(=O)O)C2` (stereo not given), for which the IC50 in experiment [1] turned out to be 8900 nM; in experiment [2], 1200 nM.

In the case of `CCCCc1nc(Cl)c(CO)n1Cc1ccc2c(c1)CCC(c1nnn[nH]1)C2` (stereo not given), the IC50 in experiment [1] worked out at 5400 nM; in experiment [2], 1900 nM.

Take `CCCCc1nc(Cl)c(CO)n1Cc1ccc2c(c1)CCC(C)(C(=O)O)C2` (stereo not given): the IC50 in experiment [2] was 2200 nM.

Take `CCCCc1nc(Cl)c(CO)n1Cc1cccc2c(-c3nn[nH]n3)cccc12`: the IC50 in experiment [1] is 1100 nM; in experiment [2], 700 nM.

For the molecule `CCCCc1nc(Cl)c(CO)n1Cc1cccc2cc(-c3nnn[nH]3)ccc12`, the IC50 was 4100 nM in experiment [1] and 2600 nM in experiment [2].

For the molecule `CCCCc1nc(Cl)c(CO)n1Cc1ccc2cc(-c3nn[nH]n3)ccc2c1`, the IC50 is 600 nM in experiment [1] and 1600 nM in experiment [2].

Take `CCCCc1nc(CO)c(Cl)n1Cc1ccc2cc(-c3nnn[nH]3)ccc2c1`: the IC50 was found to be 120 nM in experiment [2] and 200 nM in experiment [3].

On to `CCCCc1nc(Cl)c(CO)n1Cc1ccc(-c2ccccc2-c2nnn[nH]2)cc1` [LOSARTAN], for which half-maximal inhibition in experiment [2] (IC50) was put at 24 nM.
